Data from ChEMBL document CHEMBL4732057, “Design, synthesis and biological evaluation of second-generation benzoylpiperidine derivatives as reversible monoacylglycerol lipase (MAGL) inhibitors” (Eur J Med Chem, 2021).
Activity calls are given as the source filed them. No cut-off for these calls is given here.

Key:
[1] = biological target: T1, Lysophosphatidylserine lipase ABHD12 (Homo sapiens) (UniProt Q8N2K0); experiment: Inhibition of human ABHD12 expressed in HEK293 cells using [3H]2-OG as substrate at 10 uM preincubated for 30 mins followed by substrate addition and measured after 5 mins by liquid scintillation spectroscopy; type: cell-based; conditions: time 35.0 min
T1 sequence (whole entry): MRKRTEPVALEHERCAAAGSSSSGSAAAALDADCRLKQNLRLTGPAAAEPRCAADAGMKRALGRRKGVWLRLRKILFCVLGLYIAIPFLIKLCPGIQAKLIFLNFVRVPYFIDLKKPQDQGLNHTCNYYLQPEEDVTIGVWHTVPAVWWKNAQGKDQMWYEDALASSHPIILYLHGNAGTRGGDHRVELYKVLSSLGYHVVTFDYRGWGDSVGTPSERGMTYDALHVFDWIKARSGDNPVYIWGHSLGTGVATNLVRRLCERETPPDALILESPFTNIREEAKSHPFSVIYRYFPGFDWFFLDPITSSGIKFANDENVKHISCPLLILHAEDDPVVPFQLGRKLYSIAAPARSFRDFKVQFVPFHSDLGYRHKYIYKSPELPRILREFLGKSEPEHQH
Summary of the method: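 Homogenate (40 µg) of HEK293 cells stably transfected with human ABHD6 or ABHD12, preincubated with compound 30 min at 37 °C in […], 0.1% BSA, pH 7.6. 2-OG 10 µM added for 5 min at 37 °C. Stopped with CHCl3:MeOH; aqueous tritium counted; blanks and nontransfected HEK293 hydrolysis subtracted. Screening at 10 µM.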

[2] = biological target: T2, Fatty-acid amide hydrolase 1 (Homo sapiens) (UniProt O00519); experiment: Inhibition of FAAH in human U937 cells assessed as reduction in [3H]ethanolamine formation using [ethanolamine-1-3H]AEA as substrate at 10 uM incubated for 15 mins by liquid scintillation spectroscopy; type: cell-based; conditions: U-937
T2 sequence (whole entry): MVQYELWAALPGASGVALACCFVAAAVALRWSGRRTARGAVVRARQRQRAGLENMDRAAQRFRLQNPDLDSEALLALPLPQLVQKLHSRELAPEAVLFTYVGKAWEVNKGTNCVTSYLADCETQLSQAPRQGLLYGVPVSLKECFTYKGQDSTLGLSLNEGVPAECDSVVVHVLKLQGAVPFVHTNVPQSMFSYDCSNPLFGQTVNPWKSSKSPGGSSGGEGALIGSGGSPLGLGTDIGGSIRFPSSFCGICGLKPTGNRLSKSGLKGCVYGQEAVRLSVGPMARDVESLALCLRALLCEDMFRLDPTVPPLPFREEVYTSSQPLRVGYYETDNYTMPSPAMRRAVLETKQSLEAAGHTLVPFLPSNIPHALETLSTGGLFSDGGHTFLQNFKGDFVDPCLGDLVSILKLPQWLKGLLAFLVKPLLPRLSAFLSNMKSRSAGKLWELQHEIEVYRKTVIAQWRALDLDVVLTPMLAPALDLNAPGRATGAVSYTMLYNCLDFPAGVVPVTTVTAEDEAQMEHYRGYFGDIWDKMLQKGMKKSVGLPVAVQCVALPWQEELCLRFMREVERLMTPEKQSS
Summary of the method: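 Intact U937 cells (1.0 × 10^6) in Tris-HCl 10 mM, EDTA 1 mM, 0.1% BSA, pH 8, given compound at 37 °C. Then 15 min at 37 °C with shaking. MAGL: 10 µM 2-OG plus 0.5 nM [3H]2-OG. FAAH: 1 µM AEA plus 2 nM [3H]AEA. Aqueous-phase tritium counted; three experiments in triplicate.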

MDA-MB-231 = experiment: Antiproliferative activity against human MDA-MB-231 cells as reduction in cell growth measured after 96 hrs by Celltiter-glo luminescent assay; type: functional, cell-based; conditions: MDA-MB-231, 96 h
Summary of the method: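 Cell lines kept at 37 °C, 5% CO2; 5 × 10^2 cells per well, compound added the day after seeding at 200 to 0.02 µM. Viability read after 96 h by CellTiter-Glo luminescence. IC50 from logistic dose-response curves, in triplicate; error bars are SD.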

[3] = biological target: T3, Lysophosphatidylserine lipase ABHD12 (Mus musculus) (UniProt Q99LR1); experiment: Inhibition of ABHD12 in mouse brain membrane up to 30 uM preincubated for 25 mins followed by TAMRA-FP labeling addition and measured after 5 mins by competitive ABPP based analysis; type: cell membranes; conditions: dose microM <=30, time 30.0 min
T3 sequence (whole entry): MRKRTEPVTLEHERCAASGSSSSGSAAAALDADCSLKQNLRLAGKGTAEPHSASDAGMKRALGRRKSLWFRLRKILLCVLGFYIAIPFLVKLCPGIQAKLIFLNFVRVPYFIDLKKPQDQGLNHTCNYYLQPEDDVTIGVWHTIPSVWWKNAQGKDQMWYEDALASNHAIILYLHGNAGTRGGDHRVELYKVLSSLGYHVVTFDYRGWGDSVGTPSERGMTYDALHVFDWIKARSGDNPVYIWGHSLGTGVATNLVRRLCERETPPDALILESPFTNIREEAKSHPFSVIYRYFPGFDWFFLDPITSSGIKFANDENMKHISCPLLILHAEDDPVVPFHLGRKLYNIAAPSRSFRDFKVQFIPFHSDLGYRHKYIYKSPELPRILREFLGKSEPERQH
Summary of the method: (§1)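 Mouse brain membranes, 4 mg/mL in PBS, preincubated 25 min at 25 °C with compound at 10 µM or a range of concentrations. Labelled 5 min with TAMRA-FP at 125 nM final. Proteins resolved on 11% SDS-PAGE and scanned for fluorescence.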

[4] = biological target: T4, Monoacylglycerol lipase ABHD6 (Mus musculus) (UniProt Q8R2Y0); experiment: Inhibition of ABHD6 in mouse brain membrane up to 30 uM preincubated for 25 mins followed by TAMRA-FP labeling addition and measured after 5 mins by competitive ABPP based analysis; type: cell membranes; conditions: dose microM <=30, time 30.0 min; summary of the method: as §1
T4 sequence (whole entry): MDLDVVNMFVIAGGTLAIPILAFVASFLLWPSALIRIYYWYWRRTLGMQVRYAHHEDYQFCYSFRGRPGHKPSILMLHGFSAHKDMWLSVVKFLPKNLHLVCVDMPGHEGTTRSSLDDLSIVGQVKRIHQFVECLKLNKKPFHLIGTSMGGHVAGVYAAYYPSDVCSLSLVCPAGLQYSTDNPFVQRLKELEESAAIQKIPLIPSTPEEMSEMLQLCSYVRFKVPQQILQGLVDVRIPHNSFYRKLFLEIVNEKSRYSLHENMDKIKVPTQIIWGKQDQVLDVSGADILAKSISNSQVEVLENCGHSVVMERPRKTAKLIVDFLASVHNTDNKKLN

inhibition [1]	inhibition [2]	IC50 (MDA-MB-231)	inhibition [3]	inhibition [4]	Compound
28%	21%	65 µM	inactive	inactive	O=C(c1ccc(Cc2ccccc2)cc1)C1CCN(C(=O)c2cc(O)c(F)cc2F)CC1
27%	22%	63 µM	inactive	inactive	O=C(c1ccc(Sc2ccccc2)cc1)C1CCN(C(=O)c2cc(O)c(F)cc2F)CC1
26%	< 10%	43 µM	inactive	inactive	O=C(c1ccc(Sc2ccccc2)cc1)C1CCN(C(=O)c2cc(O)ccc2F)CC1
20%	< 10%	25 µM	inactive	inactive	O=C(c1ccc(Cc2ccccc2)cc1)C1CCN(C(=O)c2cc(O)ccc2F)CC1
